# Active and inactive are the calls of the source. No cut-off for these calls is given here.
# Key:
# PANC-1 = experiment: Antiproliferative activity against human PANC1 cells assessed as reduction in cell growth incubated for 72 hrs by MTT assay; settings: PANC-1, 72 h
# L02 = experiment: Cytotoxicity against human L02 cells assessed as reduction in cell growth incubated for 72 hrs by MTT assay; settings: L02, 72 h
# NCI/ADR-RES = experiment: Antiproliferative activity against human MCF7/ADR cells assessed as reduction in cell growth incubated for 72 hrs by MTT assay
# NCI-H1975 = experiment: Antiproliferative activity against human NCI-H1975 cells assessed as reduction in cell growth incubated for 72 hrs by MTT assay; settings: NCI-H1975, 72 h
# BXPC-3 = experiment: Antiproliferative activity against human BxPC3 cells assessed as reduction in cell growth incubated for 72 hrs by MTT assay; settings: BXPC-3, 72 h
# [1] = Cytotoxicity against human HPDEC cells assessed as reduction in cell growth incubated for 72 hrs by MTT assay
# ASPC1 [2] = experiment: Antiproliferative activity against human AsPC1 cells assessed as reduction in cell growth incubated for 72 hrs by MTT assay; settings: ASPC1, 72 h
# ASPC1 [3] = experiment: Induction of apoptosis in human AsPC1 cells assessed as nuclear condensation incubated for 72 hrs by acridine orange/ethidium bromide dye based fluorescent inverted microscopy; assay type: functional, cell-based
# How it was run: (§1)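 AsPC-1 cells (about 2×10⁵ per well) were incubated 12 h, then treated with inhibitor at 150–600 nM for 72 h. Cells were washed twice with PBS and stained with AO/EB (1.0 µg/mL each in PBS). Apoptotic, necrotic and live cells were scored and counted under a fluorescent inverted microscope at 100×.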
# ASPC1 [4] = experiment: Induction of apoptosis in human AsPC1 cells assessed as membrane blebbing incubated for 72 hrs by acridine orange/ethidium bromide dye based fluorescent inverted microscopy; assay type: functional, cell-based; how it was run: as §1
# ASPC1 [5] = experiment: Antitumor activity against human AsPC1 cells xenografted in BALB/cJNju-Foxn1nu/Nju mouse assessed as inhibition of tumor growth at 60 mg/kg, po for 7 days; assay type: functional; settings: 168 h, read-out: TGI
# How it was run: (§2)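 Nude mice were injected subcutaneously in the right axilla with 3×10⁶ AsPC-1 cells in 0.1 mL PBS. Three days later they were randomized into three groups and given compound orally once daily for 7 days, with controls receiving oral 25% PEG-400. Tumor volume was calculated as A×B²/2, and tumor weight was recorded; n = 3.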
# ASPC1 [6] = experiment: Induction of apoptosis in human AsPC1 cells assessed as apoptotic bodies incubated for 72 hrs by acridine orange/ethidium bromide dye based fluorescent inverted microscopy; assay type: functional, cell-based; how it was run: as §1
# ASPC1 [7] = settings: Homo sapiens, 125 to 1000 nM
# ASPC1 [8] = experiment: Effect on total MEK protein level in human AsPC1 cells at 10 to 100 nM incubated for 72 hrs by immunoblotting analysis; assay type: cell-based; settings: aspc1, 72 h, 0.1 µM
# How it was run: (§3)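 AsPC-1 cells were treated at 10–100 nM for 72 h and lysed. Lysates were cleared at 14,000 g for 15 min at 4 °C, and 50 µg protein was run on 8–12% SDS-PAGE and transferred to PVDF. Membranes were blocked 2 h in 5% skim milk, probed overnight at 4 °C with primary antibodies (FAK, p-FAK, MEK1, p-MEK1, ERK1/2, p-ERK1/2, β-actin) and detected by ECL.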
# ASPC1 [9] = experiment: Effect on total ERK protein level in human AsPC1 cells at 10 to 100 nM incubated for 72 hrs by immunoblotting analysis; assay type: cell-based; settings: aspc1, 72 h, 0.1 µM; how it was run: as §3
# ASPC1 [10] = experiment: Antitumor activity against human AsPC1 cells xenografted in BALB/cJNju-Foxn1nu/Nju mouse assessed as inhibition of tumor growth at 30 mg/kg, po for 7 days; assay type: functional; settings: 168 h, read-out: TGI; how it was run: as §2
# ASPC1 [11] = experiment: Induction of apoptosis in human AsPC1 cells assessed as nuclear fragmentation incubated for 72 hrs by acridine orange/ethidium bromide dye based fluorescent inverted microscopy; assay type: functional, cell-based; how it was run: as §1
# [12] = target: Focal adhesion kinase 1 (Homo sapiens) (UniProt Q05397); experiment: Inhibition of FAK in human AsPC1 cells assessed as reduction in autophosphorylation at 100 nM incubated for 72 hrs by immunoblotting analysis; assay type: cell-based; how it was run: as §3
# Sequence of Focal adhesion kinase 1 (Homo sapiens) (Q05397 2-1052 limits assumed): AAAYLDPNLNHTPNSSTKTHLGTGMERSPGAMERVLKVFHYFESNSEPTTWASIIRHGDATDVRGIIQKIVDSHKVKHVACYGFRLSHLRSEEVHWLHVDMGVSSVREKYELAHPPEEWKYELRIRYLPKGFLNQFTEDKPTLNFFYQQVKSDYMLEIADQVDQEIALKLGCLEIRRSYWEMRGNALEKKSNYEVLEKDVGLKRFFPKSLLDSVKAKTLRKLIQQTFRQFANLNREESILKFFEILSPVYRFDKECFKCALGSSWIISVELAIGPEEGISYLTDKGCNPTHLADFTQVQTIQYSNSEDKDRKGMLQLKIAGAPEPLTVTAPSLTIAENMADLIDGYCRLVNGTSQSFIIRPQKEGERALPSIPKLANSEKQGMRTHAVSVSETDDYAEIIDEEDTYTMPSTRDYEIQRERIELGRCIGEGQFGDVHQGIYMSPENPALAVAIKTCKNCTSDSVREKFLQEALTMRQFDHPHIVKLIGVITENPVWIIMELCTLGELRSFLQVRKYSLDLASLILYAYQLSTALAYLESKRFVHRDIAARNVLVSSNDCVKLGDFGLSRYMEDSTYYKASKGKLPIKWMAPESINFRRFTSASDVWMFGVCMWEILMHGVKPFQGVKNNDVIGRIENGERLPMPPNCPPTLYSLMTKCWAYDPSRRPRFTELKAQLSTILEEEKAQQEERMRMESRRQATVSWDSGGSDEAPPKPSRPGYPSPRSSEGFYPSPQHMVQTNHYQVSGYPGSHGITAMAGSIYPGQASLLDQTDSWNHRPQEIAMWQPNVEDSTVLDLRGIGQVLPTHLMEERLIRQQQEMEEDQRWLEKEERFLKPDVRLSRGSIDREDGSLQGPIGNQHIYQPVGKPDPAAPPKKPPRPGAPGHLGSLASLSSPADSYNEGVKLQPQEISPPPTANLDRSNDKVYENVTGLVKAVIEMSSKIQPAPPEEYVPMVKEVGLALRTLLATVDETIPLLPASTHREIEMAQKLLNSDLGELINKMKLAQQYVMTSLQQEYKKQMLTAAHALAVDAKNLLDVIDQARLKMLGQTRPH
IC50 (PANC-1) [nM],IC50 (NCI-H1975) [nM],IC50 (BXPC-3) [nM],IC50 (ASPC1 [2]) [nM],inhibition [12] [%],Structure (SMILES),IC50 (L02) [nM],IC50 (NCI/ADR-RES) [nM],IC50 [1] [nM],Activity (ASPC1 [3]),Activity (ASPC1 [4]),inhibition in vivo at 60 mg/kg (ASPC1 [5]) [%],Activity (ASPC1 [6]),inhibition (ASPC1 [7]),Activity (ASPC1 [8]),Activity (ASPC1 [9]),inhibition in vivo at 30 mg/kg (ASPC1 [10]) [%],Activity (ASPC1 [11])
> 10000,160,5990,1750,–,CNC(=O)c1ccccc1Nc1nc(Nc2ccc(OCC(=O)N3CCOCC3)cc2)ncc1Cl,594,2930,4790,–,–,–,–,–,–,–,–,–
1540,495,5340,2870,–,CNC(=O)c1ccccc1Nc1nc(Nc2ccc(OC(C)C(=O)N3CCOCC3)cc2)ncc1Cl (configuration not stated),821,1440,1040,–,–,–,–,–,–,–,–,–
4120,1170,90,105,–,CNC(=O)c1ccccc1Nc1nc(Nc2ccc(CC(=O)N3CCOCC3)cc2)ncc1Cl,3700,590,6620,Active,Active,67,Active,Active,Non-Toxic,Non-Toxic,87,Active
> 10000,> 2000,> 10000,–,100,CNC(=O)c1ccccc1Nc1nc(Nc2ccc(N3CCOCC3)cc2OC)ncc1Cl,–,> 5000,11400,–,–,–,–,–,–,–,–,–

# More lines, now with the values behind:
Structure (SMILES),IC50 (PANC-1) [nM],IC50 (NCI-H1975) [nM],IC50 (BXPC-3) [nM],IC50 (ASPC1 [2]) [nM],inhibition [12] [%],IC50 (L02) [nM],IC50 (NCI/ADR-RES) [nM],IC50 [1] [nM],Activity (ASPC1 [3]),Activity (ASPC1 [4]),inhibition in vivo at 60 mg/kg (ASPC1 [5]) [%],Activity (ASPC1 [6]),inhibition (ASPC1 [7]),Activity (ASPC1 [8]),Activity (ASPC1 [9]),inhibition in vivo at 30 mg/kg (ASPC1 [10]) [%],Activity (ASPC1 [11])
O=C(NC1CC1)c1ccccc1Nc1nc(Nc2ccc(OCC(=O)N3CCOCC3)cc2)ncc1Cl,> 10000,514,> 10000,> 10000,–,910,> 5000,16700,–,–,–,–,–,–,–,–,–
CNC(=O)c1ccccc1Nc1nc(Nc2ccc(SCC(=O)N3CCOCC3)cc2)ncc1Cl,5510,413,2890,1220,–,4330,1820,1990,–,–,–,–,–,–,–,–,–
CCC(Oc1ccc(Nc2ncc(Cl)c(Nc3ccccc3C(=O)NC)n2)cc1)C(=O)N1CCOCC1 (configuration not stated),750,444,8730,2600,–,674,2100,2170,–,–,–,–,–,–,–,–,–
